From ChEMBL document CHEMBL4364258, “Discovery of novel benzofuran-based compounds with neuroprotective and immunomodulatory properties for Alzheimer's disease treatment” (Eur J Med Chem, 2019)
Activity calls are given as the source filed them. The rule behind the calls is not given here.

Key:
Cholinesterase [1] = target: T1, Cholinesterase (Homo sapiens, UniProt P06276); test: Inhibition of human recombinant BuChE at 25 uM using butyrylthiocholine iodide as substrate preincubated for 20 mins followed by substrate addition by Ellman's spectrophotometric method relative to control
T1 sequence (P06276 whole entry): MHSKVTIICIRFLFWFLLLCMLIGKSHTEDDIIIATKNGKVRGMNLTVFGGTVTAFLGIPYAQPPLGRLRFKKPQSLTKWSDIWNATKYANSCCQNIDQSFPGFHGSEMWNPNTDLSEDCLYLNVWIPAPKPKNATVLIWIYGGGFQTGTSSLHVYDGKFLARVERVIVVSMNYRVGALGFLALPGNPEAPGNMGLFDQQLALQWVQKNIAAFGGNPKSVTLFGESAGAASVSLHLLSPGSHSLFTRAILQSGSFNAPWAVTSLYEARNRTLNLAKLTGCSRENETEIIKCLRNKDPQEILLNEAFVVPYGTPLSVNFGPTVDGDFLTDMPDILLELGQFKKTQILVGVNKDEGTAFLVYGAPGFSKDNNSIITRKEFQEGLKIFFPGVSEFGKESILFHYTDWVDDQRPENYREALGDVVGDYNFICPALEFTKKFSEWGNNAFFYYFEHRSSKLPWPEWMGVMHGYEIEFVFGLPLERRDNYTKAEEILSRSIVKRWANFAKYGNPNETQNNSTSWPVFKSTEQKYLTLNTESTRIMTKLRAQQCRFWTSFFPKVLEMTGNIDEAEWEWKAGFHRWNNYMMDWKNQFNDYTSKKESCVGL

Cholinesterase [2] = target: T1, Cholinesterase; test: Inhibition of human recombinant BuChE using butyrylthiocholine iodide as substrate preincubated for 20 mins followed by substrate addition by Ellman's spectrophotometric method
Cannabinoid receptor 1 [3] = target: T2, Cannabinoid receptor 1 (Homo sapiens, UniProt P21554); test: Displacement of 3[H]-CP55940 from human recombinant CB1 receptor expressed in HEK293 cell membranes measured after 90 mins
T2 sequence (P21554 whole entry): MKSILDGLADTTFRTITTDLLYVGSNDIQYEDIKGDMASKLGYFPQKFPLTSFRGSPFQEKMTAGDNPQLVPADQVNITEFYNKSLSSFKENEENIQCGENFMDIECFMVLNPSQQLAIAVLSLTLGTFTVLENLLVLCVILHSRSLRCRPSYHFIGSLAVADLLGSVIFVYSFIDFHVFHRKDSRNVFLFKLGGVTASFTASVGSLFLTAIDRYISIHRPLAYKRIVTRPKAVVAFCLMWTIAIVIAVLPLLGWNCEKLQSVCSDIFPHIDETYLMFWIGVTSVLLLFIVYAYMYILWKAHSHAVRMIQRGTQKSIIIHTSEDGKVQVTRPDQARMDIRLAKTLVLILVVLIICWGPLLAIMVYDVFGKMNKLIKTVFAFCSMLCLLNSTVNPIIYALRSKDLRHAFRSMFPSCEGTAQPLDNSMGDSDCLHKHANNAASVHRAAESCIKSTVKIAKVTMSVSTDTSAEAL

Cannabinoid receptor 1 [4] = target: T2, Cannabinoid receptor 1; test: Displacement of 3[H]-CP55940 from human recombinant CB1 receptor expressed in HEK293 cell membranes measured after 90 mins by Cheng-Prusoff equation analysis
Cannabinoid receptor 2 [5] = target: T3, Cannabinoid receptor 2 (Homo sapiens, UniProt P34972); test: Displacement of 3[H]-CP55940 from human recombinant CB2 receptor expressed in HEK293 cell membranes measured after 90 mins
T3 sequence (P34972 whole entry): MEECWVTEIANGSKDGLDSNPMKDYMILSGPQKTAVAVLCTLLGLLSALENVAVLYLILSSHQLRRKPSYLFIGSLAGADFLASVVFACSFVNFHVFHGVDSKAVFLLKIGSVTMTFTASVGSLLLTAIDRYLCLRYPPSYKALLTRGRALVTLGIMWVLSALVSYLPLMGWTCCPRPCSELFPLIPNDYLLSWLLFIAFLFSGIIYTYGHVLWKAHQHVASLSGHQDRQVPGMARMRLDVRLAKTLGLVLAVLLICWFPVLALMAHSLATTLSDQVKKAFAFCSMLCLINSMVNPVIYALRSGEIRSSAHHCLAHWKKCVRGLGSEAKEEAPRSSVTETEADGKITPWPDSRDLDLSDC

Cannabinoid receptor 2 [6] = target: T3, Cannabinoid receptor 2; test: Displacement of 3[H]-CP55940 from human recombinant CB2 receptor expressed in HEK293 cell membranes measured after 90 mins by Cheng-Prusoff equation analysis
Cholinesterase [7] = target: T1, Cholinesterase; test: Potency index, ratio of galanthamine IC50 to compound IC50 for inhibition of human recombinant BuChE
Homo sapiens = species: Homo sapiens; test: Selectivity index, ratio of Ki for displacement of 3[H]-CP55940 from human recombinant CB1 receptor expressed in HEK293 cell membranes to Ki for displacement of 3[H]-CP55940 from human recombinant CB2 receptor expressed in HEK293 cell membranes
Cannabinoid receptor 2 [8] = target: T3, Cannabinoid receptor 2; test: Inverse agonist activity at recombinant human CB2R expressed in CHOK1 cells assessed as increase in NKH477-stimulated intracellular cAMP levels after 30 mins by chemiluminescent based cAMP Hunter assay; type: functional, cell-based
In short: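 CHO-K1 cells stably expressing human CB2R, 30,000 cells/well, held overnight. Compound dose-response with NKH-477 (forskolin analogue, 25 µM) for 30 min at 37 °C. cAMP measured by enzyme-fragment-complementation chemiluminescence. Normalized with NKH-477 alone = 100%. Three independent experiments in triplicate, mean ± SEM.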

Cannabinoid receptor 2 [9] = target: T3, Cannabinoid receptor 2; test: Inverse agonist activity at recombinant human CB2R expressed in CHOK1 cells assessed as increase in NKH477-stimulated intracellular cAMP levels preincubated for 15 mins followed by CB2 agonist JWH-133 addition and measured after 30 mins by chemiluminescent based cAMP Hunter assay; type: functional, cell-based
SH-SY5Y [10] = test: Cytotoxicity against human SH-SY5Y cells assessed as effect on cell viability up to 5 uM after 24 hrs by MTT assay; type: cell-based
In short: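 SH-SY5Y cells grown in DMEM with 10% FBS, 2 mM L-glutamine and penicillin/streptomycin, seeded 2×10^4 cells/well, 24 h, then exposed 24 h to 1.25–40 µM. Viability read as MTT reduction: MTT 0.5 mg/mL in HBSS 2 h at 37 °C, formazan dissolved in isopropanol, absorbance 570 nm (reference 690 nm).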

N9 [11] = test: Immunomodulatory activity in LPS-induced mouse N9 cells assessed as reduction in iNOS expression at 5 uM after 24 hrs by Western blotting analysis relative to control; type: functional; details: N9, 24 h
In short: (§1)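 N9 microglia on poly-L-lysine in DMEM high glucose with 10% FBS, plated 2.5×10^5 cells/35 mm dish. Activated with LPS 100 ng/mL together with 0, 5 or 10 µM compound in serum-free DMEM for 24 h. Lysates run on 12.5% SDS-PAGE and immunoblotted for iNOS or TREM2, with GAPDH as loading control, ECL detection. Densitometry given as % of LPS alone, three experiments.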

N9 [12] = test: Immunomodulatory activity in LPS-induced mouse N9 cells assessed as reduction in TREM2 expression at 5 uM after 24 hrs by Western blotting analysis relative to control; type: functional, cell-based; in short: as §1
Cannabinoid receptor 2 [13] = target: T3, Cannabinoid receptor 2; test: Potency index, ratio of SR144528 Ki to compound Ki for displacement of 3[H]-CP55940 from human recombinant CB2
N9 [14] = test: Downregulation of total GAPDH in LPS-induced mouse N9 cells at 5 uM after 24 hrs by Western blotting analysis; type: ADME, cell-based; details: n9, 24 h; in short: as §1
SH-SY5Y [15] = test: Neuroprotection against amyloid beta (1 to 42) induced toxicity in human SH-SY5Y cells after 4 hrs by MTT assay; type: functional, cell-based
In short: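 SH-SY5Y cells seeded 3×10^4/well, 24 h, then treated 4 h with Aβ1-42 oligomers (10 µM) plus compound at 0.625–5.0 µM. Read by MTT formazan exocytosis assay: MTT 0.5 mg/mL in HBSS 1 h at 37 °C, intracellular formazan dissolved in 1% Tween 20, absorbance 570 nm (reference 690 nm). At least three independent experiments.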

SMILES	inhibition (Cholinesterase [1]) [%]	IC50 (Cholinesterase [2]) [nM]	IC50 (Cannabinoid receptor 1 [3]) [nM]	Ki (Cannabinoid receptor 1 [4]) [nM]	IC50 (Cannabinoid receptor 2 [5]) [nM]	Ki (Cannabinoid receptor 2 [6]) [nM]	Ratio IC50 (Cholinesterase [7])	Ratio Ki (Homo sapiens)	Activity (Cannabinoid receptor 2 [8])	Activity (Cannabinoid receptor 2 [9])	Activity (SH-SY5Y [10])	inhibition at 5 µM (N9 [11]) [%]	Activity (N9 [12])	Ratio Ki (Cannabinoid receptor 2 [13])	Activity (N9 [14])	Activity (SH-SY5Y [15])
COc1ccc(-c2oc3ccccc3c2C(=O)c2ccc(OCCCCCN(C)Cc3ccccc3)cc2)cc1	> 90	1090	7200	1760	> 10000	> 10000	19									
COc1ccc(-c2oc3ccccc3c2C(=O)c2ccc(N(C)Cc3ccc(F)cc3)cc2)cc1	< 10		80	20	10	2.7		7.4	Active	Dose-dependent effect	Non-Toxic	60	inactive	600		
COc1ccc(-c2oc3ccccc3c2C(=O)c2ccc(NCC3CC3)cc2)cc1	22.4		1670	470	410	110		4.3								
COc1ccc(-c2oc3ccccc3c2C(=O)c2ccc(OCCCCN(C)Cc3ccccc3)cc2)cc1	35.2	219000	3520	860	> 10000	> 10000										
CCCCCCCNc1ccc(C(=O)c2c(-c3ccc(OC)cc3)oc3ccccc23)cc1	30.2		5840	1660	1540	410		4								
CCCCCNc1ccc(C(=O)c2c(-c3ccc(OC)cc3)oc3ccccc23)cc1	72.2	3900	300	80	260	70		1.1								
COc1ccc(-c2oc3ccccc3c2C(=O)c2ccc(OCCN(C)Cc3ccccc3)cc2)cc1	65	14000	1520	430	2630	690		0.6								
COc1ccc(-c2oc3ccccc3c2C(=O)c2ccc(N(Cc3ccccc3)Cc3ccccc3)cc2)cc1	30.9		> 10000	> 10000	3640	920		> 11								
CN(CCCCCCCOc1ccc(-c2oc3ccccc3c2C(=O)c2ccccc2)cc1)Cc1ccccc1															Toxic	
COc1ccc(-c2oc3ccccc3c2C(=O)c2ccc(NCc3ccc(C#N)cc3)cc2)cc1	< 10		9120	2600	90	20		130								
COc1ccc(-c2oc3ccccc3c2C(=O)c2ccc(-n3cc(COc4cccc(F)c4)nn3)cc2)cc1	< 10		> 10000	> 10000	> 10000	> 10000										
COc1ccc(-c2oc3ccccc3c2C(=O)c2ccc(N(Cc3cc(F)cc(F)c3)Cc3cc(F)cc(F)c3)cc2)cc1	67	11700	> 10000	> 10000	> 10000	> 10000										
COc1ccc(-c2oc3ccccc3c2C(=O)c2ccc(NCc3ccc(F)cc3)cc2)cc1	60.8		3210	780	70	20		39			Non-Toxic	83	inactive			Dose-dependent effect
COc1ccc(-c2oc3ccccc3c2C(=O)c2ccc(OCCCN(C)Cc3ccccc3)cc2)cc1	35	135000	2060	500	440	120		4.2								
COc1ccc(-c2oc3ccccc3c2C(=O)c2ccc(NCc3cc(F)cc(F)c3)cc2)cc1	< 10		> 10000	> 10000	1150	300		> 33								
COc1ccc(CNc2ccc(C(=O)c3c(-c4ccc(OC)cc4)oc4ccccc34)cc2)cc1	< 10		> 10000	> 10000	3860	1020		> 10								
COc1ccc(-c2oc3ccccc3c2C(=O)c2ccc(N(Cc3ccc(F)cc3)Cc3ccc(F)cc3)cc2)cc1	75	6030	> 10000	> 10000	1650	430		> 23								
COc1ccc(-c2oc3ccccc3c2C(=O)c2ccc(NCc3ccccc3)cc2)cc1	< 10		> 10000	> 10000	660	170		> 59								
COc1ccc(-c2oc3ccccc3c2C(=O)c2ccc(NCc3ccccn3)cc2)cc1	15.3		> 10000	> 10000	5090	1340		> 7.5								
